Measured values taken from ChEMBL document CHEMBL4725498, “Synthesis and Biological Evaluations of Electrophilic Steroids Inspired by the Taccalonolides” (ACS Med Chem Lett, 2020).
Calls of active or inactive are those of the source. The calls are words filed in the database; no cut-off is given here.

Columns and labels:
HeLa [1] = assay: Cytotoxicity against human HeLa cells assessed as reduction in cell viability measured after 48 hrs by sulforhodamine B assay; type: functional; details: read-out: LC50 (the source's name)
In short: (§1)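 HeLa cells exposed to compound for 48 h, then growth measured by sulforhodamine B (SRB) staining. GI50 (50% growth inhibition), TGI (total growth inhibition) and LC50 (50% cytotoxicity) were read from concentration–response data. Values are average ± SEM, n = 3–5.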

HeLa [2] = assay: Antiproliferative activity against human HeLa cells assessed as growth inhibition measured after 48 hrs by sulforhodamine B assay; type: functional; in short: as §1
Sus scrofa = organism: Sus scrofa; assay: Inhibition of porcine brain tubulin polymerization assessed as reduction in rate and extent of tubulin polymerization at 20 uM by turbidimetric assay
In short: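 Purified porcine brain tubulin (20 μM) was incubated with 20 μM compound or DMSO vehicle. Polymerization was monitored turbidimetrically after shift to 37 °C.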

BT-549 = assay: Cytotoxicity against human BT-549 cells assessed as reduction in cell viability measured after 48 hrs by sulforhodamine B assay; type: functional; details: read-out: LC50 (the source's name)
In short: (§2)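 Breast lines were tested in a 48 h SRB assay: four molecularly diverse triple-negative lines plus nontumorigenic MCF 10A, with MCF 10A tested up to 50 μM. LC50 values came from concentration–response curves. Complete cytotoxicity was taken as the concentration giving full cell kill after 48 h incubation.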

MDA-MB-231 = assay: Cytotoxicity against human MDA-MB-231 cells assessed as reduction in cell viability measured after 48 hrs by sulforhodamine B assay; type: functional; in short: as §2
HCC1937 = assay: Cytotoxicity against human HCC1937 cells assessed as reduction in cell viability measured after 48 hrs by sulforhodamine B assay; type: functional; details: read-out: LC50 (the source's name); in short: as §2
[3] = Selectivity index, ratio of LC50 for human HeLa cells to LC50 for human HCC1937 cells measured after 48 hrs by sulforhodamine B assay; type: functional
MDA-MB-453 = assay: Cytotoxicity against human MDA-MB-453 cells assessed as reduction in cell viability measured after 48 hrs by sulforhodamine B assay; type: functional; in short: as §2
SK-OV-3 [4] = assay: Antiproliferative activity against human SKOV3-M6/6 cells assessed as reduction in cell growth at 0.01 to 10 uM incubated for 48 hrs by SRB assay; type: functional, cell-based; details: dose microM 0.01-10, time 48.0 hrs
Tubulin (Homo sapiens) = Tubulin (Homo sapiens) (UniProt P68371+Q9H4B7+P0DPH7+P68366+Q13509+Q71U36+P04350+Q3ZCM7+P07437+P68363+Q9BQE3+Q6PEY2+Q13885+Q9BVA1+Q9BUF5); assay: Induction of microtubule stabilization in human BT-549 cells assessed as bundling of microtubule network at 1 microM incubated for 6 hrs by indirect immunofluorescence assay; type: cell-based
In short: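 BT-549 cells were treated for 6 h with compound or DMSO vehicle. Microtubules were then visualised by immunofluorescence with a β-tubulin antibody, scoring microtubule loss or bundling.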

ES2 = assay: Antiproliferative activity against human ES-2 cells assessed as reduction in cell growth at 0.01 to 10 uM incubated for 48 hrs by SRB assay; type: functional, cell-based; details: dose microM 0.01-10, time 48.0 hrs
[5] = Selectivity ratio of antiproliferative activity against human SKOV3-M6/6 cells transfected with MDR1 to antiproliferative activity against human SKOV3 cells measured after 48 hrs by sulforhodamine B assay; type: functional
SK-OV-3 [6] = assay: Antiproliferative activity against human SKOV3 cells assessed as reduction in cell growth at 0.01 to 10 uM incubated for 48 hrs by SRB assay; type: functional, cell-based; details: dose microM 0.01-10, time 48.0 hrs
OVCAR-5 = assay: Antiproliferative activity against human OVCAR-5 cells assessed as reduction in cell growth at 0.01 to 10 uM incubated for 48 hrs by SRB assay; type: functional, cell-based; details: dose microM 0.01-10, time 48.0 hrs

Compound | CC50 (HeLa [1]) | GI50 (HeLa [2]) | TGI (HeLa [2]) | also measured
CO[C@@H]1CC(=O)[C@@]2(C)CC[C@H]3[C@@H](C[C@H](O)[C@H]4C[C@@H]5O[C@@H]5C[C@@]43C)[C@H]12 | > 50000 nM | > 50000 nM | > 50000 nM | –
C[C@]12C[C@H]3O[C@H]3C[C@@H]1C(=O)C[C@@H]1[C@@H]2CC[C@]2(C)C(=O)C=C[C@@H]12 | 2040 nM | 760 nM | 1280 nM | inhibition (Sus scrofa): Active
C[C@]12CC[C@H](O)C[C@@H]1CC[C@H]1[C@@H]3[C@@H]4O[C@@H]4C(=O)[C@@]3(C)CC[C@@H]12 | 2200 nM | 1300 nM | 1800 nM | CC50 (BT-549): 1430 nM; LC50 (concentration killing 50% of cells) (MDA-MB-231): 1400 nM; CC50 (HCC1937): 820 nM; RatioLC50 [3]: 2; LC50 (concentration killing 50% of cells) (MDA-MB-453): 1080 nM
C[C@]12C[C@H]3O[C@H]3C[C@@H]1[C@@H](O)C[C@@H]1[C@@H]2CC[C@]2(C)C(=O)C=C[C@@H]12 | 2370 nM | 1180 nM | 1620 nM | inhibition (Sus scrofa): Active
CC(=O)O[C@H]1C(=O)[C@@]2(C)[C@H]([C@H](OC(=O)c3ccccc3)[C@]3(O)C[C@H](OC(=O)[C@H](O)[C@@H](NC(=O)c4ccccc4)c4ccccc4)C(C)=C1C3(C)C)[C@]1(OC(C)=O)CO[C@@H]1C[C@@H]2O [PACLITAXEL] | – | – | – | Activity (SK-OV-3 [4]): Active; Activity (Tubulin (Homo sapiens)): Active; Activity (ES2): Active; Ratio [5]: 25; Activity (SK-OV-3 [6]): Active; Activity (OVCAR-5): Active
C[C@]12C[C@@H]3N[C@@H]3C[C@@H]1CC[C@H]1[C@@H]3[C@@H]4O[C@@H]4C(=O)[C@@]3(C)CC[C@@H]12 | 1420 nM | 470 nM | 750 nM | –
C[C@]12CC=CC[C@@H]1[C@@H](O)C[C@@H]1[C@@H]2CC[C@]2(C)C(=O)C=C[C@@H]12 | 700 nM | 277 nM | 410 nM | –
CO[C@@H]1CC(=O)[C@@]2(C)CC[C@H]3[C@@H](CC(=O)[C@H]4C[C@@H]5O[C@@H]5C[C@@]43C)[C@H]12 | > 50000 nM | > 50000 nM | > 50000 nM | –
C[C@]12CC[C@H]3[C@@H](CC[C@H]4C[C@@H]5O[C@@H]5C[C@@]43C)[C@@H]1[C@H](O)[C@H]1O[C@H]12 | > 50000 nM | > 50000 nM | > 50000 nM | –
C[C@]12CC=CC[C@@H]1CC[C@H]1[C@@H]3[C@@H]4O[C@@H]4C(=O)[C@@]3(C)CC[C@@H]12 | 1480 nM | 700 nM | 1000 nM | –
C[C@]12C[C@H]3O[C@H]3C[C@@H]1CC[C@@H]1[C@@H]2CC[C@]2(C)[C@@H]3O[C@@H]3C[C@@H]12 | > 50000 nM | > 50000 nM | > 50000 nM | –
C[C@]12CC=CC[C@@H]1[C@@H](O)C[C@H]1[C@@H]3[C@@H]4O[C@@H]4C(=O)[C@@]3(C)CC[C@@H]12 | 1320 nM | 710 nM | 930 nM | –
C[C@]12C[C@H]3O[C@H]3C[C@@H]1CC[C@@H]1[C@@H]2CC[C@]2(C)C=CC(=O)[C@@H]12 | 18200 nM | 9200 nM | 12800 nM | –
C[C@]12C[C@H]3O[C@H]3C[C@@H]1[C@@H](O)C[C@H]1[C@@H]3[C@@H]4O[C@@H]4C(=O)[C@@]3(C)CC[C@@H]12 | 3290 nM | 2010 nM | 2500 nM | –
C[C@]12C[C@H]3O[C@H]3C[C@@H]1CC[C@@H]1[C@@H]2CC[C@]2(C)[C@@H]3O[C@@H]3C(=O)[C@@H]12 | > 50000 nM | 34700 nM | > 50000 nM | –
C[C@]12CC=CC[C@@H]1C(=O)C[C@H]1[C@@H]3[C@@H]4O[C@@H]4C(=O)[C@@]3(C)CC[C@@H]12 | 1570 nM | 820 nM | 1090 nM | –
CO[C@@H]1CC(=O)[C@@]2(C)CC[C@H]3[C@@H](CC(=O)[C@H]4CC=CC[C@@]43C)[C@H]12 | > 50000 nM | 19400 nM | 35500 nM | –
C[C@]12C[C@H]3O[C@H]3C[C@@H]1C(=O)C[C@H]1[C@@H]3[C@@H]4O[C@@H]4C(=O)[C@@]3(C)CC[C@@H]12 | 3700 nM | 2060 nM | 2660 nM | –
CO[C@@H]1CC(=O)[C@@]2(C)CC[C@H]3[C@@H](C[C@H](O)[C@H]4CC=CC[C@@]43C)[C@H]12 | 48100 nM | 17500 nM | 30100 nM | –
C[C@]12C[C@H]3O[C@H]3C[C@@H]1CC[C@@H]1[C@@H]2CC[C@]2(C)C(=O)C=C[C@@H]12 | 860 nM | 310 nM | 510 nM | CC50 (BT-549): 450 nM; inhibition (Sus scrofa): Active; CC50 (MDA-MB-231; read-out: LC50 (the source's name)): 1580 nM; CC50 (HCC1937): 1780 nM
C[C@]12CCC(=O)C[C@@H]1CC[C@@H]1[C@@H]2CC[C@]2(C)C(=O)C=C[C@@H]12 | 1270 nM | 380 nM | 750 nM | –
C[C@]12CCC(=O)C[C@@H]1CC[C@H]1[C@@H]3[C@@H]4O[C@@H]4C(=O)[C@@]3(C)CC[C@@H]12 | 1900 nM | 1000 nM | 1400 nM | CC50 (BT-549): 1340 nM; LC50 (concentration killing 50% of cells) (MDA-MB-231): 1230 nM; CC50 (HCC1937): 700 nM; RatioLC50 [3]: 2; LC50 (concentration killing 50% of cells) (MDA-MB-453): 1010 nM
C[C@]12CC[C@H](O)C[C@@H]1CC[C@@H]1[C@@H]2CC[C@]2(C)C(=O)C=C[C@@H]12 | 1180 nM | 420 nM | 770 nM | –
C[C@]12C[C@H]3O[C@H]3C[C@@H]1CC[C@@H]1[C@@H]2CC[C@]2(C)C(=O)CC[C@@H]12 | 43400 nM | 19200 nM | 29800 nM | –
CC(=O)O[C@H]1[C@H]2[C@H]([C@@H]3[C@@H](O)[C@@H]4[C@H]([C@H](C)[C@H]5O[C@]56OC(=O)[C@@](C)(O)[C@]46C)[C@@]3(C)[C@H]1OC(C)=O)[C@@H](O)C(=O)[C@H]1C[C@@H]3O[C@@H]3[C@H](OC(C)=O)[C@]21C | – | – | – | Activity (SK-OV-3 [4]): Active; Activity (ES2): Active; Activity (SK-OV-3 [6]): Active; Activity (OVCAR-5): Active
C[C@]12C[C@H]3O[C@H]3C[C@@H]1CC[C@H]1[C@@H]3[C@@H]4O[C@@H]4C(=O)O[C@@]3(C)CC[C@@H]12 | > 50000 nM | 28200 nM | > 50000 nM | –
CC(C)(C)OC(=O)N1[C@@H]2C[C@@]3(C)[C@@H](CC[C@H]4[C@@H]5[C@@H]6O[C@@H]6C(=O)[C@@]5(C)CC[C@@H]43)C[C@@H]21 | 730 nM | 640 nM | 680 nM | –
C[C@]12CC=CC[C@@H]1C(=O)C[C@@H]1[C@@H]2CC[C@]2(C)C(=O)C=C[C@@H]12 | 1290 nM | 760 nM | 980 nM | –
Cc1ccc(S(=O)(=O)N2[C@@H]3C[C@@]4(C)[C@@H](CC[C@H]5[C@@H]6[C@@H]7O[C@@H]7C(=O)[C@@]6(C)CC[C@@H]54)C[C@@H]32)cc1 (some centres not stated) | 660 nM | 450 nM | 540 nM | CC50 (BT-549): 260 nM; inhibition (Sus scrofa): inactive; LC50 (concentration killing 50% of cells) (MDA-MB-231): 470 nM; CC50 (HCC1937): 760 nM; LC50 (concentration killing 50% of cells) (MDA-MB-453): 350 nM
